Measured values: ChEMBL document CHEMBL1127290, “1-(2,5-Dimethoxy-4-(trifluoromethyl)phenyl)-2-aminopropane: a potent serotonin 5-HT2A/2C agonist” (J Med Chem, 1994)
“And” between values parts separate entries of the source, which are not always exact repeats. Equal entries are not always repeated.

Tests used:
[1] = target: T1, Serotonin receptor 2a and 2c (5HT2A and 5HT2C) (Rattus norvegicus, UniProt P08909+P14842); assay: Tested for the binding affinity against the site labelled by the 5-hydroxytryptamine 2A receptor - 5-hydroxytryptamine 2C receptor antagonist [3H] ketanserin; assay type: protein assay
In short: (§1)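 Rat frontal cortex homogenate in 50 mM Tris HCl pH 7.4 with 0.5 mM EDTA, 0.1% ascorbate, pargyline and 5.7 mM CaCl2; 200–400 μg protein. […] Nonspecific binding defined by 10 μM cinanserin. Triplicate determinations, scintillation counting.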

[2] = target: T1, Serotonin receptor 2a and 2c (5HT2A and 5HT2C); assay: Tested for the binding affinity against the site labelled by the 5-hydroxytryptamine 2A receptor - 5-hydroxytryptamine 2C receptor agonist [125I]- - (+/-)DOI; assay type: protein assay
In short: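 Rat frontal cortex homogenate, pooled and preincubated twice at 37 °C. Buffer was 50 mM Tris HCl pH 7.4 with 0.5 mM EDTA, 0.1% ascorbate, pargyline and MgCl2; 200–400 μg protein. 0.1 nM [125I]DOI was competed by 8–10 test concentrations, 15 min at 37 °C, then GF/C filtration. Nonspecific binding defined by 10 μM cinanserin. Triplicates, gamma counting.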

Rattus norvegicus [3] = species: Rattus norvegicus; assay: Effective dose in rat; assay type: functional
In short: (§2)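 Rats trained on a two-lever FR50 food-reinforced task to discriminate LSD tartrate (0.08 mg/kg, ip, 30 min pre-session) from saline. Test drugs were given ip in 0.9% saline, 1 mL/kg, 30 min before extinction test sessions ended at 50 presses; failure within 5 min was scored as disruption. Quantal %SDL per dose. ED50 with 95% CI by Litchfield–Wilcoxon log-probit, not calculated if ≥50% disrupted.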

[4] = target: T2, 5-hydroxytryptamine receptor 1A (Rattus norvegicus, UniProt P19327); assay: Tested for the binding affinity against the site labelled by the 5-hydroxytryptamine 1A receptor agonist [3H]- 8-OH-DPAT
T2 sequence (P19327 whole entry): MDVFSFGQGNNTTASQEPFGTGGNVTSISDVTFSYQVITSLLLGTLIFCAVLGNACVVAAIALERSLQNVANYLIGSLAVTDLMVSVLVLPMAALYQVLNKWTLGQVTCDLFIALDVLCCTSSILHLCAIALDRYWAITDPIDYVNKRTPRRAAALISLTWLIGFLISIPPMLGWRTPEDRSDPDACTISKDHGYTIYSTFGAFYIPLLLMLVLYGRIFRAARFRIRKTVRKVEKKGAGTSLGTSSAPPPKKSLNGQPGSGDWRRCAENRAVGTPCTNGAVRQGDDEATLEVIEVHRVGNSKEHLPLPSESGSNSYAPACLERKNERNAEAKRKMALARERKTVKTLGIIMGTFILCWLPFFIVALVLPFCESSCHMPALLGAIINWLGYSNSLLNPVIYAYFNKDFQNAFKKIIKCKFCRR
In short: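 [3H]-8-OH-DPAT binding in rat brain homogenate (frontal cortex or hippocampus) in 50 mM Tris HCl pH 7.4 with EDTA, ascorbate and pargyline; 200–400 μg protein. 15 min at 37 °C, then GF/C filtration. Nonspecific binding defined by 10 μM 5-HT. Triplicates, scintillation counting.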

[5] = target: T1, Serotonin receptor 2a and 2c (5HT2A and 5HT2C); assay: Tested for the binding affinity against the site labelled by the 5-hydroxytryptamine 2A receptor - 5-hydroxytryptamine 2C receptor antagonist [3H]- ketanserin; assay type: protein assay; in short: as §1
Rattus norvegicus [6] = species: Rattus norvegicus; assay: The percentage of rats selecting the drug lever at each dose; assay type: functional; in short: as §2

Row | SMILES | Ki [1] [nM] | Ki [2] [nM] | ED50 (Rattus norvegicus [3]) [µmol/kg] | Ki [4] [nM] | Ki [5] [nM] | SDL (Rattus norvegicus [6])
1 | COc1cc(C(F)(F)F)c(OC)cc1CCN | 74.5 | 1.1 | 0.82 | 3420 | – | –
2 | COc1cc(CCN)c(OC)cc1I | – | 1.9 | 1.04 | – | 80.9 | –
3 | COc1cc(CC(C)N)c(OC)cc1I (centres undefined) | – | – | 0.97 | – | – | 80% [middle of 4 runs]
4 | COc1cc(C(F)(F)F)c(OC)cc1CC(C)N (centres undefined) | – | 1.5 | – | 2220 | 33 | 62.5% and 80% and 100%
5 | COc1cc(CC(C)N)c(OC)cc1Br (centres undefined) [BROLAMFETAMINE] | – | – | 1.12 | – | – | –
